Test [1] concerns Rattus norvegicus. The test is described as follows: Assessment of antihypertensive activity at 100 mg/kg administered perorally by measuring the heart rate in rats. Conditions: route oral. The format is functional.
Test [2] concerns Rattus norvegicus. The test is described as follows: The antihypertensive activity was assessed by measuring the heart rate in rats when administered at 30 mg/kg. The format is functional. The procedure, abridged:
(§1)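 16-week-old male SH rats (Okamoto) were dosed by oral gavage in 3% starch in normal saline (2 mL/kg), plus an oral saline load of 25 mL/kg. They were redosed at 24 h without the saline load. MABP and HR were taken by direct femoral arterial puncture under local anesthesia 4 h after the second dose. HR was rounded to 10 bpm.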

The test system of test [3] is Rattus norvegicus. The test can be described thus: The antihypertensive activity was assessed by measuring the heart rate in rats when administered at 50 mg/kg. In kind it is functional. The procedure, abridged:
as §1

Test [4] concerns Rattus norvegicus. The test is described as follows: The antihypertensive activity was assessed by measuring the heart rate in rats when administered at 10 mg/kg. In kind it is functional. The procedure, abridged: as §1
For test [5], the species on record is Rattus norvegicus. In kind it is functional, Artery. The following applies: dose 100 mg/kg; route oral.
In test [6] the test system is Rattus norvegicus. The test can be described thus: The antihypertensive activity was assessed by measuring the mean arterial blood pressure in rats when administered at 30 mg/kg. The format is functional. Put shortly: as §1
Test [7] deals with Rattus norvegicus. The test can be described thus: The antihypertensive activity was assessed by measuring the mean arterial blood pressure in rats when administered at 50 mg/kg. In kind it is functional. The procedure, abridged:
as §1

Test [8] deals with Rattus norvegicus. The test can be described thus: The antihypertensive activity was assessed by measuring the mean arterial blood pressure in rats when administered at 10 mg/kg. The format is functional. Put shortly: as §1
Test [9] concerns Rattus norvegicus. The test is described as follows: The antihypertensive activity at 100 mg/kg administered perorally was assessed by measuring the mean arterial blood pressure (MABP) in rats. In kind it is functional. The following applies: route oral. Put shortly:
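Male SH rats (Okamoto, 16 weeks old) got 100 mg/kg by oral gavage in 3% starch in normal saline (2 mL/kg), then an oral 25 mL/kg saline load. They were redosed at 24 h without the load. MABP and HR were taken by direct femoral arterial puncture under local anesthesia 4 h after the second dose, in one to three rats per compound. Active: one rat reduced to 116 mmHg, or a two-rat average reduced to 122 mmHg.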

Test [10] concerns Rattus norvegicus. The test is described as follows: The antihypertensive activity was assessed by measuring the heart rate in rats when administered at 25 mg/kg. In kind it is functional. Put shortly: as §1
The subject of test [11] is Rattus norvegicus. The test can be described thus: Effect on the cardiovascular response to tilt challenge was measured in conscious spontaneously hypertensive rats administered perorally at 1 mL/100g. The format is functional, Heart. Put shortly:
(§2)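 Male Okamoto-Aoki SHR, about 350 g, conscious, held supine with elastic tape; tail base locally anesthetized with 2% procaine sc. Control responses were recorded first. Vehicle (10 mL/kg) or compound was then given orally, and challenges were repeated 1 h later. Challenges were a 75° tilt for 30 s and iv agonists (epinephrine 1 or 2 μg/kg). Read-out was change in MABP (mmHg); paired Student's t test.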

The subject of test [12] is Rattus norvegicus. The test can be described thus: The antihypertensive activity was assessed by measuring the mean arterial blood pressure in rats when administered at 25 mg/kg. In kind it is functional. The procedure, abridged:
as §1

For test [13], the system named is Rattus norvegicus. The test is described as follows: Effect on the cardiovascular response to tilt challenge was measured in conscious spontaneously hypertensive rats administered perorally at 50 mg/kg. In kind it is functional, Heart. Conditions: route oral. The procedure, abridged:
as §2

Test [14] concerns Rattus norvegicus. The test is described as follows: Effect on the […] was measured in conscious spontaneously hypertensive rat administered perorally at 1 mL/100g. In kind it is functional, Heart.
The test system of test [15] is Rattus norvegicus. The test is described as follows: Effect on the cardiovascular response to tyramine challenge was measured in conscious spontaneously hypertensive rats administered perorally at 50 mg/kg. In kind it is functional, Heart. Conditions: route oral.
Test [16] has as its system Rattus norvegicus. The test is described as follows: Effect on the cardiovascular response to epinephrine (1ug/kg, iv) challenge was measured in conscious spontaneously hypertensive rats administered perorally at 1 mL/100g. The format is functional, Heart. Put shortly: as §2
Test [17] has as its system Rattus norvegicus. The test is described as follows: Effect on the cardiovascular response to epinephrine (1ug/kg, iv) challenge was measured in conscious spontaneously hypertensive rats administered perorally at 50 mg/kg. In kind it is functional, Heart. Conditions: route oral. Put shortly: as §2
Test [18] deals with Rattus norvegicus. The test is described as follows: Effect on the cardiovascular response to tyramine challenge was measured in conscious spontaneously hypertensive rats administered perorally at 8 mL/100 g. In kind it is functional, Heart.
Test [19] has as its system Rattus norvegicus. The test is described as follows: Effect on the cardiovascular response to epinephrine (2ug/kg, iv) challenge was measured in conscious spontaneously hypertensive rats administered perorally at 1 mL/100g. The format is functional, Heart. The procedure, abridged:
as §2

In test [20] the test system is Rattus norvegicus. The test is described as follows: Effect on the cardiovascular response to epinephrine (2ug/kg, iv) challenge was measured in conscious spontaneously hypertensive rats administered perorally at 50 mg/kg. Conditions: route oral. In kind it is functional, Heart. The procedure, abridged:
as §2

The subject of test [21] is Rattus norvegicus. The test can be described thus: Effect on the cardiovascular response to isoproterenol challenge was measured in conscious spontaneously hypertensive rats administered perorally at 1 mL/100g. In kind it is functional, Heart.
Test [22] has as its system Rattus norvegicus. The test can be described thus: Effect on the cardiovascular response to isoproterenol challenge was measured in conscious spontaneously hypertensive rats administered perorally at 50 mg/kg. The format is functional, Heart. The following applies: route oral.
In test [23] the test system is Rattus norvegicus. The test is described as follows: Effect on the cardiovascular response to isoproterenol challenge was measured in conscious spontaneously hypertensive rats administered perorally at 8 mL/100 g. In kind it is functional, Heart.
Test [24] concerns Rattus norvegicus. The test can be described thus: Effect on the cardiovascular response to norepinephrine challenge was measured in conscious spontaneously hypertensive rats administered perorally at 50 mg/kg. The format is functional, Heart. The following applies: route oral.
Test [25] has as its system Rattus norvegicus. The test is described as follows: Effect on the cardiovascular response to norepinephrine challenge was measured in conscious spontaneously hypertensive rats administered perorally at 8 mL/100 g. In kind it is functional, Heart.
In test [26] the test system is Rattus norvegicus. The test is described as follows: Effect on the cardiovascular response to ACH challenge was measured in conscious spontaneously hypertensive rats administered perorally at 1 mL/100g. The format is functional, Heart.
Test [27] deals with Rattus norvegicus. The test is described as follows: Effect on the cardiovascular response to ACH challenge was measured in conscious spontaneously hypertensive rats administered perorally at 50 mg/kg. In kind it is functional, Heart. Conditions: route oral.
The test system of test [28] is Rattus norvegicus. The test is described as follows: Effect on the cardiovascular response to ACH challenge was measured in conscious spontaneously hypertensive rats administered perorally at 8 mL/100 g. In kind it is functional, Heart.
The test system of test [29] is Rattus norvegicus. The test is described as follows: Effect on the cardiovascular response to DMPP challenge was measured in conscious spontaneously hypertensive administered perorally rats at 1 mL/100g. In kind it is functional, Heart.
Test [30] deals with Rattus norvegicus. The test is described as follows: Effect on the cardiovascular response to DMPP challenge was measured in conscious spontaneously hypertensive rats administered perorally at 50 mg/kg. The format is functional, Heart. The following applies: route oral.
The test system of test [31] is Rattus norvegicus. The test can be described thus: Effect on the cardiovascular response to angiotensin II challenge was measured in conscious spontaneously hypertensive rats administered perorally at 1 mL/100g. In kind it is functional, Heart.
Test [32] deals with Rattus norvegicus. The test can be described thus: Effect on the cardiovascular response to angiotensin II challenge was measured in conscious spontaneously hypertensive rats administered perorally at 50 mg/kg. The format is functional, Heart. The following applies: route oral.
The subject of test [33] is Rattus norvegicus. The test can be described thus: Effect on the cardiovascular response to angiotensin II challenge was measured in conscious spontaneously hypertensive rats administered perorally at 8 mL/100 g. In kind it is functional, Heart.
Test [34] concerns Rattus norvegicus. The test is described as follows: Effect on the cardiovascular response to norepinephrine challenge was measured in conscious spontaneously hypertensive rats administered perorally at 1 mL/100g. The format is functional, Heart.

These results are taken from ChEMBL document CHEMBL1124416, “5-(1-piperazinyl)-1H-1,2,4-triazol-3-amines as antihypertensive agents” (1989).

With `Nc1n[nH]c(N2CCN(Cc3ccco3)CC2)n1`, the HR in [1] stood at 410 beats min-1; in test [2] it was 440 beats min-1; in [3] it was 370 beats min-1; in [4] it was 440 beats min-1. Also, the MABP is recorded as 114 mmHg in test [5], 115 mmHg in [6], 102 mmHg in [7] and 153 mmHg in test [8].
As to `Nc1n[nH]c(N2CCN(CCc3ccccc3)CC2)n1`, the HR in [1] was 330 beats min-1; in test [4] it was 440 beats min-1. For the same molecule, the MABP in [5] is reported as 77 mmHg; in [8], 142 mmHg.
As to `CN1CCN(c2n[nH]c(N)n2)CC1`, the HR in [9] was determined as 400 beats min-1; in test [3], 440 beats min-1. The MABP worked out at 116 mmHg in test [5] and 133 mmHg in test [7].
As for `Nc1n[nH]c(N2CCN(Cc3cccc(Cl)c3)CC2)n1`, the HR in test [1] was 300 beats min-1; in test [10] it was 440 beats min-1; in test [3], 440 beats min-1. The MABP in test [11] was found to be 17.3 delta mmHg; in test [5], 89 mmHg; in [12], 132 mmHg; in test [7], 113 mmHg; in test [13], 9.3 delta mmHg; in [14] it was 34.5 delta mmHg. In addition, the MABP in [15] turned out to be 34.8 delta mmHg; in test [16], 28.8 delta mmHg; in test [17] it was 29 delta mmHg; in [18] it was 35.3 delta mmHg; in [19], 37.3 delta mmHg; in test [20], 50.7 delta mmHg. Also, the MABP in [21] is on record as -38.5 delta mmHg; in [22], -46.7 delta mmHg; in test [23], -49.8 delta mmHg; in [24], 63 delta mmHg; in [25] it was 47.8 delta mmHg; in test [26] it was -54.5 delta mmHg. In addition, the MABP is recorded as -47 delta mmHg in test [27]; -68.5 delta mmHg in test [28]; 52.5 delta mmHg in test [29]; 30.3 delta mmHg in [30]; 49 delta mmHg in test [31]; 70.2 delta mmHg in test [32]. The MABP in [33] is on record as 55 delta mmHg; in test [34] it was 45.8 delta mmHg.
On to `Nc1n[nH]c(N2CCN(Cc3ccccc3)CC2)n1`, for which the HR was found to be 360 beats min-1 in test [1] and 400 beats min-1 in test [4]. In addition, the MABP in [5] was 102 mmHg; in test [8], 118 mmHg.
